Activity calls are given as the source filed them. The rule behind the calls is not given here.
Tests used:
Mus musculus [1] = test: Antiinflammatory activity in FVB mouse peritonitis model assessed as reduction in zymosan-induced polymorphonuclear leukocyte infiltration at 1 ng, iv after 4 hrs; format: functional, organism-based
How it was run: (§1)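 Male FVB mice, 6–8 weeks, isoflurane-anesthetized; compounds as carboxymethyl esters given iv by tail vein in 100 μl saline (0.05–50 μgkg–1 range), then zymosan A 1 mg/ml ip. Peritoneal lavage at 4 h; cells counted after trypan blue, differentials by Wright-Giemsa cytospin; reduction versus saline vehicle plus zymosan; mean ± S.E., n = 3.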

[2] = Antiinflammatory activity in human polymorphonuclear leukocytes assessed as inhibition of n-formylmethionylleucylphenylalanine-stimulated transendothelial migration after 15 mins; details: 0.25 h
Mus musculus [3] = test: Antiinflammatory activity in iv dosed FVB mouse peritonitis model assessed as reduction in zymosan-induced polymorphonuclear leukocyte infiltration at after 4 hrs; format: functional, organism-based
[4] = Antiinflammatory activity in human polymorphonuclear leukocytes assessed as inhibition of n-formylmethionylleucylphenylalanine-stimulated transendothelial migration at 10 nM after 15 mins; format: functional; parameters: scale not given: the % may be the effect or the level left
How it was run: (§2)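 Human PMNs from venous blood (Histopaque 1077/1119 double gradient, NH4Cl lysis, >90% pure) in HBSS pH 7.4, preincubated 15 min at room temperature with 0–1000 nm compound; 10^6 cells added atop HMEC-1 monolayers on Transwell inserts; 100 nm fMLP lower chamber; migration 30 min, 37 °C, quantified by MPO; expressed as % reduction versus untreated PMNs.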

Mus musculus [5] = test: Antiinflammatory activity in FVB mouse peritonitis model assessed as reduction in zymosan-induced total leukocyte infiltration at 10 ng, iv after 4 hrs; format: functional; parameters: scale not given: the % may be the effect or the level left; how it was run: as §1
Mus musculus [6] = test: Antiinflammatory activity in FVB mouse peritonitis model assessed as reduction in zymosan-induced polymorphonuclear leukocyte infiltration at 100 ng, iv after 4 hrs; format: functional; parameters: scale not given: the % may be the effect or the level left; how it was run: as §1
[7] = Antiinflammatory activity in human polymorphonuclear leukocytes assessed as inhibition of n-formylmethionylleucylphenylalanine-stimulated transendothelial migration at 1 uM after 15 mins; format: functional; parameters: scale not given: the % may be the effect or the level left; how it was run: as §2
Mus musculus [8] = test: Antiinflammatory activity in FVB mouse peritonitis model assessed as reduction in zymosan-induced polymorphonuclear leukocytes infiltration at 10 ng, iv after 4 hrs; format: functional; parameters: scale not given: the % may be the effect or the level left; how it was run: as §1

CC/C=C\C[C@H](O)/C=C/C=C\C=C\C=C\[C@@H](O)[C@@H](O)C/C=C\CCC(=O)O
Activity (Mus musculus [1]): Active | EC50 [2]: 30 nM | Activity (Mus musculus [3]): Dose-dependent effect | Activity [4]: 50% | Activity (Mus musculus [5]): 8% | Activity (Mus musculus [6]): 35%

CC/C=C\C[C@@H](O)/C=C/C=C\C=C\C=C\[C@@H](O)[C@@H](O)C/C=C\CCC(=O)O
Activity (Mus musculus [1]): Active | EC50 [2]: 30 nM | Activity [7]: 65% | Activity (Mus musculus [3]): Dose-dependent effect | Activity [4]: 50% | Activity (Mus musculus [5]): 23% | Activity (Mus musculus [6]): 35%

CC/C=C\C[C@@H](O)/C=C/C=C\C=C\C=C\C(=O)[C@@H](O)C/C=C\CCC(=O)O
Activity (Mus musculus [8]): 41%

CC/C=C\CC(=O)/C=C/C=C\C=C\C=C\[C@@H](O)[C@@H](O)C/C=C\CCC(=O)O
Activity (Mus musculus [8]): inactive
